Source: the RNAGym collection of RNA variant scans (doi:10.1126/science.aae0568)
Variants at the floor of the assay were thinned out.

B1: tRNA (parent)
chain: GUUCCGUUGGCGUAAUGGUAACGCGUCUCCCUCCUAAGGAGAAGACUGCGGGUUCGAGUCCCGUACGGAACG

Variants of: B1
Experiment: yeast fitness relative to wild type (ratio to wild type); higher = fitter; tRNA-Arg(CCU), competitive growth, 37 C, YPD
How it was run: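 Variants of the tRNA-Arg(CCU) gene, chemically synthesised with a 3% per-site mutation rate at 69 sites, were placed at the native genomic locus in Saccharomyces cerevisiae. The pooled strains were competed in YPD at 37°C for 24 hours in six parallel replicates. Gene amplicons from the start population and from each end population were read by 100-nucleotide paired-end sequencing. Darwinian fitness relative to wild type came from changes in genotype frequencies; genotypes needed ≥ 100 starting reads, and estimates < 0.5 were set to 0.5.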

Variant	yeast fitness
GUUCCGUUGGCAUAAUGGUAACGCGUCUCCCUCCUAAGGAGAAGACUGUGGGUUCAAGUCGCGUACGGAACG	≤ 0.5
GUUCCGUUGGCAUAAUGGUAACGCGUCUCCCUCCUAAGGAGAAGACUGUGGGUUCGAGUCCCGUACCGGACG	≤ 0.5
GUUCCGUUGGCAUAAUGGUAACGCGUCUCCCUCCUAAGGAGAAGACUGCGGGUUAGAGUCCCGUACAGAGCG	≤ 0.5
GUUCCGUUGGCAUAAUGGUAACGCGUCUCCCUCCUAAGGAGAAGACUGCGGGUUUGAGUCCCGUAGGGAACG	0.569
GUUCCGUUGGCAUAAUGGUAACGCGUCUCCCUCCUAAGGAGAAGACUGCGGGUUCGAGUCACGUUCGGAACG	≤ 0.5
GUUCCGUUGGCAUAAUGGUAACGCGUCUCCCUCCUAAGGAGAAGACUGCGGGUUCGAGUCCAGUACGGAACG	0.823
GUUCCGUUGGCAUAAUGGUAACGCGUCUCCCUCCUAAGGAGAAGACUGCGGGUUCGAGUCCUGUACGGAACG	0.815
GUUCCGUUGGCAUAAUGGUAACGCGUCUCCCUCCUAAGGAGAAGACUGCGGGUUCGAGUCCUGUACGGAGCG	0.69
GUUCCGUUGGCAUAAUGGUAACGCGUCUCCCUCCUAAGGAGAAGACUGCGGGUUCGAGUCCUAUACGGAACG	≤ 0.5
GUUCCGUUGGCAUAAUGGUAACGCGUCUCCCUCCUAAGGAGAAGACUGCGGGUUCGAGUCCCGUAAGGAACG	0.654
GUUCCGUUGGCAUAAUGGUAACGCGUCUCCCUCCUAAGGAGAAGACUGCGGGUUCGAGUCCCGUAGGGAACG	0.79
GUUCCGUUGGCAUAAUGGUAACGCGUCUCCCUCCUAAGGAGAAGACUGCGGGUUCGAGUCCCGUAUGGAACG	0.834
GUUCCGUUGGCAUAAUAGUAACGCGUCUCCCUCCUAAGGAGAAGACUGCGGGUUCGAGUCCCGUACGGAACG	0.881
GUUCCGUUGGCAUAAUAGUACCGCGUCUUCCUCCUAAGGAGAAGACUGCGGGUUCGAGUCCCGUACGGAACG	≤ 0.5
GUUCCGUUGGCAUAAUAGUAACGCGUCUUCCUCCUAAGGAGAAGACUGCGGGUUCGAGUCCCGUACGGAACG	≤ 0.5
GUUCCGUUGGCAUAAUAAUAACGCGUCUCCCUCCUGAGGAGUAGAUUGCGGGUUUGAGUCCCGUACGGAACG	0.581
GUUCCGUUGGCAUAAUAGUAACGCGACUCCCUCCUAAGGUGAAGACUGCGGGUUCGAGUCCCGUACGGAACG	≤ 0.5
GUUCCGUUGGCAUAAUCGUAACGCGUCUCCCUCCUAAGGAGAAGACUGCGGGUUCGAGUCCCGUAUGGAACG	≤ 0.5
GUUCCGUUGGCAUAAUCGUAACGCCUCUGCCUCCUUAGAAGAAGAUUGCGGGUUUGAGUCCCGUACGGAACG	≤ 0.5

Variant	yeast fitness
GUUCCGUUGGCAUAAUUGUAACGCGUCUCCCUCCUAAGGAGAAGACUGGGGGUUCGAGUUCCGUACGAAACG	≤ 0.5
GUUCCGUUGGCAUAAUGAUAUCGCGUCUCCCUCCUAAGGAAAAGACUGCGGGUUCGAGUCCCGUACGGAACG	0.877
GUUCCGUUGGCAUAAUGAUAUCGCGUCUCCCUCCUAAGGAAAAGAUUGCGGGUUCGAGUCCCGUACGGAACG	0.535
GUUCCGUUGGCAUAAUGAUAACGCGUUUCCCUCCUAAGGAGAAGAUUACGGGUUCGAGUCCCGUACGGAACG	≤ 0.5
GUUCCGUUGGCAUAAUGAUAACGCGUCUCCUUCCUAAGGAGAAGACUGCGGGUUCGAGUCCCGUACGGAGCG	≤ 0.5
GUUCCGUUGGCAUAAUGAUAACGCGUCUCCCUCCUAAGGAGAAGACUGCGGGUUCGAGUCGCGUACGGAGCG	0.682
GUUCCGUUGGCAUAAUGCUAACGCGUCUCCCUCCUAAGGAGAAGACUGCGGGUUCGAGUCCCGUACGGAACG	0.591
GUUCCGUUGGCAUAAUGCUAACGCGUCUCCCUCCUCAGGAGAAGACUGCGGGUUCGAGUCCCGUACGGAACG	0.537
GUUCCGUUGGCAUAAUGCUAACGCGUCUCCCUCCUAAGGAGUAGACUGCGGGUUCGAGUCCCGUACGGAACG	0.65
GUUCCGUUGGCAUAAUGCUAACGCGUCUCCCUCCUAAGGAGUAGACUGCGGGUUCGAAUCCCGUACGAAACG	≤ 0.5
GUUCCGUUGGCAUAAUGCUAACGCGUUUCCCUCCUAAGGAGAAGACUGCGGGUUAGAGUCCCGUACGGAACG	≤ 0.5
GUUCCGUUGGCAUAAUGCUAACGCGUCUCCCUUCUAAGGAGAAGACUGCGGGUUCGAGUCCCGUACGGCACG	0.528
GUUCCGUUGGCAUAAUGCUAACGCGUCUCCCUCCUAAGGAGAAGACUGCGGGUUCGAGUCCUCUACGGACCG	≤ 0.5
GUUCCGUUGGCAUAAUGCCAACGCGUCUUCCUCCUAAGGAGAAGACUGCGGGUUCGAGUCCCGUACGGAACG	≤ 0.5
GUUCCGUUGGCAUAAUGUUAACGCGUCUCCCUCCUAAGAAGAAGACUGCGGGUUCGAGUCCCGUACGGAACG	≤ 0.5
GUUCCGUUGGCAUAAUGGUAACACGUCUCCCUCCUAAGGAGAAGACUGUGGGUUCGAGUUCCGUACAGAACG	≤ 0.5
GUUCCGUUGGCAUAAUGGUAACACGUCUCCCUCCGGAGGAGAAGACUGCGGGUUCGCGUCCUGUACGGAACG	≤ 0.5
GUUCCGUUGGCAUAAUGGUAACACGUCUCCCUCCGGAGGAGAAGAUUGCGGGUUCGUGUCCCGUACGGAACG	≤ 0.5
GUUCCGUUGGCAUAAUGGUAACACGUCUCCCUCCGAAGGAGAAGACUGCGGGUUCGAAUCCCGUACGGAACG	≤ 0.5
